pKi: −log10 of the molar value.
Experiments:
Cytochrome P450 1A1 [1] = target: T1, Cytochrome P450 1A1 (Homo sapiens, UniProt P04798); assay: Inhibition of human microsomal CYP1A1-dependent ethoxyresorufin-O-deethylase activity by spectrofluorimetric analysis in presence of NADPH regenerating solution
T1 sequence (P04798 whole entry): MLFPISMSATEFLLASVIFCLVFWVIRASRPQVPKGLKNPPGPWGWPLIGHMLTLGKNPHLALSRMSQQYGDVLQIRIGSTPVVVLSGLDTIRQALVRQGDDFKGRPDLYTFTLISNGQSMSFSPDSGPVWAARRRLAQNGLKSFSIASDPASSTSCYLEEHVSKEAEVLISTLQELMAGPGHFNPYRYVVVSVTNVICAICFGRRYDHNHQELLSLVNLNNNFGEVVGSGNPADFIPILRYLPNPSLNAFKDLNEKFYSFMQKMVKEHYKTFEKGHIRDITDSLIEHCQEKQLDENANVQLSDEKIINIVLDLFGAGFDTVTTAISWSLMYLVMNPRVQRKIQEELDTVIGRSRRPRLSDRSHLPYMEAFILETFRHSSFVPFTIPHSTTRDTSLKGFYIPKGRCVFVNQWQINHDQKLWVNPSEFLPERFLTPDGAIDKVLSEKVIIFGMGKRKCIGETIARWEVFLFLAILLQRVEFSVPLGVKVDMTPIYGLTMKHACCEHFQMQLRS
How it was run: (§1)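 Microsomal P450 (final 5 nM) in 0.1 M potassium phosphate pH 7.6 with MgCl2 at 37 °C. Substrate final 5 µM: ethoxyresorufin for 1A1/1B1, methoxyresorufin for 1A2. […] Ki was taken as the x-intercept of Dixon plots (1/v0 vs [I]). Mean ± SD of three independent experiments. Selectivity ratios are ratios of these Ki.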

Homo sapiens = species on record: Homo sapiens; assay: Selectivity ratio of Ki for human microsomal CYP1A1 to Ki for human microsomal CYP1A2; how it was run: as §1
Cytochrome P450 1A2 = target: T2, Cytochrome P450 1A2 (Homo sapiens, UniProt P05177); assay: Inhibition of human microsomal CYP1A2-dependent methoxyresorufin-O-demethylase activity measured over 6 mins by spectrofluorimetric analysis; conditions: 0.1 h; how it was run: as §1
T2 sequence (P05177 whole entry): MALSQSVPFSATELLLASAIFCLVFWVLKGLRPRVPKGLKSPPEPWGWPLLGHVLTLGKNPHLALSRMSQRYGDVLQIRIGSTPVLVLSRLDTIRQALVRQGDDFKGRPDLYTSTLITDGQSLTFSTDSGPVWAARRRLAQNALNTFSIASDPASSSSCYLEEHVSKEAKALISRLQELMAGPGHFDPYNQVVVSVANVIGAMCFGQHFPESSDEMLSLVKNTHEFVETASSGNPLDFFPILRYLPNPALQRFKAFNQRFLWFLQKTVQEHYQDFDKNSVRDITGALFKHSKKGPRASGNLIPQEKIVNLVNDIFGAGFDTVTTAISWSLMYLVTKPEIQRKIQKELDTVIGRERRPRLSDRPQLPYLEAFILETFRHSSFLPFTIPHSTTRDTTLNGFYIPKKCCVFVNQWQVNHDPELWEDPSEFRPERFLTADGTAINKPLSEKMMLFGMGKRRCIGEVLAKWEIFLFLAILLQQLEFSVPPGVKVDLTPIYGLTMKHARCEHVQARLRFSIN

Cytochrome P450 1A1 [2] = target: T1, Cytochrome P450 1A1; assay: Inhibition of human microsomal CYP1A1-dependent ethoxyresorufin-O-deethylase activity at 10 nM preincubated for 5 mins followed by NADPH regenerating solution and substrate addition measured over 6 mins by spectrofluorimetric analysis; conditions: 0.1 h, 0.01 µM
How it was run: (§2)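 Microsomal P450 in 0.1 M potassium phosphate pH 7.6 with MgCl2 and 10 nM inhibitor in DMSO, 2 mL final. Preincubated 5 min at 37 °C either with NADPH-regenerating solution, or without it, with NADPH then added at start. Reaction started with ethoxyresorufin (final 5 µM). Resorufin formation followed 6 min at 37 °C.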

Cytochrome P450 1B1 [3] = target: T3, Cytochrome P450 1B1 (Homo sapiens, UniProt Q16678); assay: Inhibition of human microsomal CYP1B1-dependent ethoxyresorufin-O-deethylase activity at 10 nM preincubated for 5 mins followed by NADPH regenerating solution and substrate addition measured over 6 mins by spectrofluorimetric analysis; conditions: 0.1 h, 0.01 µM; how it was run: as §2
T3 sequence (Q16678 whole entry): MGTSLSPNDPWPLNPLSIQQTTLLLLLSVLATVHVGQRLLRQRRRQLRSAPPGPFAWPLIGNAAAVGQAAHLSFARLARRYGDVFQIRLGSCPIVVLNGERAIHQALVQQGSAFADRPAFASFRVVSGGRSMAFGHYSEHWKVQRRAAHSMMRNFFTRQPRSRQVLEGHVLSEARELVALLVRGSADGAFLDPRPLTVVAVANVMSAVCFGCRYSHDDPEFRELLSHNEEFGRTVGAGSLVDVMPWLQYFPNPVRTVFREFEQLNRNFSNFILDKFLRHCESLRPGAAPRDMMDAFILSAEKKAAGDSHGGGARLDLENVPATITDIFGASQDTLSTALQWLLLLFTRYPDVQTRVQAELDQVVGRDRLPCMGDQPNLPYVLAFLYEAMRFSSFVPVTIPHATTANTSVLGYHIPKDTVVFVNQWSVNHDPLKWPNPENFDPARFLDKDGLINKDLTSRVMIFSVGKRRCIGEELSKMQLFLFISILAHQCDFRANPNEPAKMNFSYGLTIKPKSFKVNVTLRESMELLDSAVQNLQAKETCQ

Cytochrome P450 1B1 [4] = target: T3, Cytochrome P450 1B1; assay: Inhibition of human microsomal CYP1B1-dependent ethoxyresorufin-O-deethylase activity at 10 nM measured over 6 mins by spectrofluorimetric analysis in absence of NADPH regenerating solution; conditions: 0.1 h, 0.01 µM; how it was run: as §2
CYP1A2 = target: T4, CYP1A2 (Homo sapiens, UniProt P05177); assay: Time-dependent inhibition of human microsomal CYP1A2-dependent methoxyresorufin-O-demethylase activity by spectrofluorimetric analysis in presence of NADPH regenerating solution; conditions: human microsomal CYP1A2, probe methoxyresorufin (O-demethylation)
T4 sequence (P05177 whole entry): T2 sequence (P05177 whole entry)
How it was run: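 1A2 MROD run with NADPH at 0.0125, 0.025, 0.05 and 0.1 µM inhibitor, product monitored continuously over 6 min. Activity at different times came from first derivatives of product curves, expressed as % of control remaining. KI and limiting kinact were derived from the resulting linear plot.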

Cc1cc2c(ccc3c(=O)cc(-c4ccccc4)oc32)o1
pKi (Cytochrome P450 1A1 [1]): 6.37 | Ratio Ki (Homo sapiens): 14 | inhibition (INH) (Cytochrome P450 1A2): Dose-dependent effect | inhibition (INH) (Cytochrome P450 1A1 [2]): Not Active | inhibition (INH) (Cytochrome P450 1B1 [3]): Not Active | inhibition (INH) (Cytochrome P450 1B1 [4]): Not Active | kinact (CYP1A2): 0.007 s⁻¹
